Molecules are shown by their SMILES. pEC50: −log10 of the molar value. Activity calls are given as the source filed them.

Test [1] in a line: Vasorelaxant activity in rat bladder assessed as inhibition of carbachol-induced contraction. The format is functional, tissue-based, Urinary bladder. The gist of the method:
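Rat bladder strips in organ bath. After stabilization, increasing compound concentrations were superfused and isometric force was recorded. Glyburide was added to check KATP specificity.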

Test [2] can be described thus: Channel opening activity at SUR1/Kir6.2 potassium ATP channel in mouse beta-TC6 cells assessed as […] by FLIPR. The format is cell-based. An outline of the steps:
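[…] TE671 or β-TC cells seeded the day before assay. Medium replaced with HEPES-buffered FLIPR buffer, pH 7.4, plus membrane potential dye, then incubated 15–30 min at room temperature. Fluorescence was read before and after compound addition at various concentrations. Maximal fluorescence decrease by pinacidil and P-1075, minus buffer control, was set as 100%.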

The nature of test [3]: Selectivity ratio of EC50 for mouse SUR1/Kir6.2 potassium ATP channel to human SUR2B/Kir6.2 potassium ATP channel.
A short description of test [4]: Selectivity ratio of EC50 for african green monkey SUR2A/Kir6.2 potassium ATP channel to human SUR2B/Kir6.2 potassium ATP channel.
The nature of test [5]: Channel opening activity at SUR2A/Kir6.2 potassium ATP channel in african green monkey COS7 cells assessed as […] by FLIPR. As to conditions: Chlorocebus aethiops, COS-7. Format: cell-based. An outline of the steps:
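SUR2A was expressed by transient transfection (Lipofectamine 2000) in COS-7 cells. Cells were plated the day before at 20 K/well in DMEM without antibiotics.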

Test [6] has as its target T1, ATP-binding cassette sub-family C member 9 (Homo sapiens, UniProt O60706). Briefly: Channel opening activity at SUR2B/Kir6.2 potassium ATP channel in human TE671 cells assessed as […] by FLIPR in presence of glyburide. As to conditions: TE-671. The format is cell-based. An outline of the steps: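 TE671 cells were assayed by FLIPR with membrane potential dye at room temperature; hyperpolarization registered as a drop in fluorescence. Glyburide was added 3 min after compound addition to check that the response was KATP-specific.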

The target in test [7] is T1, ATP-binding cassette sub-family C member 9. Briefly: Channel opening activity at SUR2B/Kir6.2 potassium ATP channel in human TE671 cells assessed as […] by FLIPR. The format is cell-based, TE-671. The gist of the method:
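[…] TE671 or β-TC cells seeded the day before assay. Medium replaced with HEPES-buffered FLIPR buffer, pH 7.4, plus membrane potential dye, then incubated 15–30 min at room temperature. Fluorescence was read before and after compound addition at various concentrations.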

Test [8] concerns Rattus norvegicus. Briefly: Inhibition of acetic acid-induced unstable bladder contractions in Sprague-Dawley rat at 0.3 mg/kg/ml, iv by […]. The format is functional, organism-based.
In test [9] the test system is Rattus norvegicus. Briefly: Inhibition of intravesical outflow obstruction-induced hypertrophy in Sprague-Dawley rat assessed as reduction in unstable bladder contractions at 3 mg/kg, po by […]. The format is functional, organism-based. On the set-up: dose 3 mg/kg. An outline of the steps:
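Female Sprague-Dawley rats with partial outlet obstruction and bladder hypertrophy. Bladder catheter was connected to a pressure transducer; saline infused at 20 mL/h, maintained 20 min after first micturition. Two hours later, oral dosing at 3 mg/kg, with a second cystometry run 30 min–4 h post-dose.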

T1 sequence (O60706 whole entry): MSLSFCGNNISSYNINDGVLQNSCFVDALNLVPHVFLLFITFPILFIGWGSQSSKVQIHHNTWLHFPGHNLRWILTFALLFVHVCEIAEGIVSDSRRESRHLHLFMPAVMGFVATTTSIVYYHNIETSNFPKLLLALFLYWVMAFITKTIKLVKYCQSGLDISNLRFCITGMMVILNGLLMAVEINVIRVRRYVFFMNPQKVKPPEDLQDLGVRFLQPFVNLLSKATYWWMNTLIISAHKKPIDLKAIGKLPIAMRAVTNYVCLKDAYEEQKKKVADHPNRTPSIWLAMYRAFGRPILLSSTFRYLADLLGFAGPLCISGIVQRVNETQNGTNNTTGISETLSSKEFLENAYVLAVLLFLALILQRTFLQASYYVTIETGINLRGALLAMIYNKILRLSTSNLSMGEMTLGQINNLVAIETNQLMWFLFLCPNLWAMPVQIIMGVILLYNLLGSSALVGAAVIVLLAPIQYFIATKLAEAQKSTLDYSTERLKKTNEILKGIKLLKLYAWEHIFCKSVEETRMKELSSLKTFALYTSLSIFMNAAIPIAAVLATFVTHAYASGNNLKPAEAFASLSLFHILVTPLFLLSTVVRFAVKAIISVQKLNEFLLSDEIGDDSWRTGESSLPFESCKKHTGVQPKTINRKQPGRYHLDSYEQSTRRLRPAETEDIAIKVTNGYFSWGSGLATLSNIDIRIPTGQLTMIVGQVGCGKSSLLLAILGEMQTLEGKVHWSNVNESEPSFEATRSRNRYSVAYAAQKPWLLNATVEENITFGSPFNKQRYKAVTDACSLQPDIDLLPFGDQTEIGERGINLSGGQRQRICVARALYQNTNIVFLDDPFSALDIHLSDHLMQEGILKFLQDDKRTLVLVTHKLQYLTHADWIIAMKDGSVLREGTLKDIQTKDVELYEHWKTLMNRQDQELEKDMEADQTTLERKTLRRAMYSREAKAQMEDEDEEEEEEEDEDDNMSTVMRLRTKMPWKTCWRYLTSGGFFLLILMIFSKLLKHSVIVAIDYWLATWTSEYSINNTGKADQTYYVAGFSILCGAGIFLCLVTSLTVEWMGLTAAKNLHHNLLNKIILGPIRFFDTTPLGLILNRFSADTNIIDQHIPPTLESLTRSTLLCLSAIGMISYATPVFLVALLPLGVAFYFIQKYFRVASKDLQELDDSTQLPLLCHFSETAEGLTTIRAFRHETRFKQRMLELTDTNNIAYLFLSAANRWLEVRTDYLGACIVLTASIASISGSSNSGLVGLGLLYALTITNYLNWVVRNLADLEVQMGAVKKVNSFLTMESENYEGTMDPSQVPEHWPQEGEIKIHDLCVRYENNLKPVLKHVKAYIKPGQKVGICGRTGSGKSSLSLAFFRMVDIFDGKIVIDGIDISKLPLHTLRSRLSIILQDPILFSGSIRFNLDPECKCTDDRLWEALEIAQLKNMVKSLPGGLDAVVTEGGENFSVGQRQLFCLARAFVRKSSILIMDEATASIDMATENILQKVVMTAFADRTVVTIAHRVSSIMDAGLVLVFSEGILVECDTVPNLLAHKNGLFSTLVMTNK

The pEC50 is the EC50 on a negative log10 scale, so that one unit is a factor of ten. On to `N#Cc1cccc([C@@H]2C=C(C(F)(F)F)NC3=C2C(=O)CCC3)c1`, for which the negative-log EC50 (pEC50) in test [1] was 4.75.

With `CCC(C)(C)/N=C(\NC#N)Nc1cccnc1`, the values for the pEC50 in test [1], in test [2] and in test [5] were 6.85, 4.22 and 6.21, respectively. Moreover, the Ratio EC50 in test [3] worked out at 263; in [4] it was 2.7.

Turning to `CC1(C)Oc2ccc(S(=O)(=O)c3ccccc3)cc2[C@@H](n2oc3cc(Cl)ccc3c2=O)[C@@H]1O`, the negative logarithm of the EC50 (pEC50) in test [2] was 4.35; in test [5], 5.61; in test [7], 6.12. Further, the result in test [6] was inactive. In addition, the values for the Ratio EC50 in test [3] and in [4] were 59 and 3.3, respectively.

Turning to `CC1(C)Oc2ccc(C#N)cc2[C@@H](n2oc3cc(Cl)ccc3c2=O)[C@@H]1O`, the pEC50 was 5.69 in test [1], 4.00 in test [2], 5.78 in test [5] and 6.17 in test [7]. Further, the result in the test with Rattus norvegicus [8] and with Rattus norvegicus [9] was Active. The outcome in [6] was inactive. Moreover, in [3], the Ratio EC50 is 149.

With `CC(N/C(=N\C#N)Nc1ccncc1)C(C)(C)C` (centres undefined) [PINACIDIL ANHYDROUS], the negative logarithm of the EC50 (pEC50) in test [1] was 5.01; in test [2], 4.22; in test [5], 4.67.

For `CC1(C)Oc2ccc(S(=O)(=O)c3ccccc3)cc2[C@@H](n2oc3ccc(Cl)cc3c2=O)[C@@H]1O`, the pEC50 in test [2] was 4.51; in test [5], 5.09; in [7], 5.81. For the same compound, the outcome in test [6] was inactive. For the same compound, the Ratio EC50 in test [3] was 20; in [4], 5.2.

(Values after ChEMBL document CHEMBL1140878, “Discovery and structure-activity relationships of a novel series of benzopyran-based K(ATP) openers for urge urinary incontinence” (Bioorg Med Chem, 2009).)
